Most compounds without a hit are left out; they make up all but 3.5% or so of the library.
FGF22 binding: FGF22 (human) thermal shift binding. 1.5% of 340,000 active. activity (Tm shift, normalised), % at 9.99 µM. Q9HCT0. recombinant FGF22 thermal shift, SYPRO orange fluorescence; percent of sucrose octasulfate shift, DMSO zero;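 active = mean Tm shift, scaled 0 neutral to 100 positive control, at about 1.3% or above, every replicate too, limit read from the data; inconclusive = no clear call, values can overlap the other calls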
Target sequence (Q9HCT0 whole entry, looked up): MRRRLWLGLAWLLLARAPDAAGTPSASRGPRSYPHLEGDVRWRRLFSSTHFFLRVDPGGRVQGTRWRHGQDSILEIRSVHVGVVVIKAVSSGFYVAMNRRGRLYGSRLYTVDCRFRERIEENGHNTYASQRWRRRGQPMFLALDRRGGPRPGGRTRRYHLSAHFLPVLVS
PGC1a acetyl inh: PGC1a acetylation modulation, inhibitor mode | U2OS PGC1a acetylation, AlphaScreen anti-acetyl-lysine; with virally co-expressed GCN5 acetyltransferase | inhibition, % at 15.6 µM | 0.17% of 350,000 active;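 active = every replicate shows inhibition of at least 40%; inconclusive = mean inhibition at least 40% but some replicate below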;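 also: 0% = neutral control wells and 100% = positive control wells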
Cneo AK release: causes C. neoformans cell lysis. lysis activity, % at 15 µM. adenylate kinase release luminescence, 4 h; normalised: neutral wells 0, clomiphene wells 100. AID 651654. 0.2% of 360,000 active;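 active = mean lysis activity across replicates of at least 80%, whatever share of replicates individually reach that level; inactive = mean lysis activity below 80%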
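Assay system: C. neoformans cells. Amount: yeast cell density of 5 × 10^6 cells/mL. Technique: AK luminescence. Buffer or medium: YPD. Times: static 4 h at 37 °C with compound, 1 h detection. Dosing: single-point compound dose. Read-out: lysis from increased AK signal.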
rRNA inh HTS: inhibitors of bacterial rRNA selective over humanized ribosomes; 1.6% of 350,000 active; GFP signal change (wild-type ribosome), % (test concentration not listed); AID 720706; E. coli WT GFP vs humanized-ribosome RFP mutants, fluorescence, 24 h; stronger effect = lower value; DMSO median 0, no signal -100;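 active = significant combined selectivity score with lowered wild-type GFP, culture density cut under 30%, mutant RFP and density less affected; inactive = any of these conditions unmet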
ERAP1 HTS inh: blocks human ERAP1 aminopeptidase activity; Q9NZ08; recombinant ERAP1, Leu-AMC fluorescence, 60 min; inhibition, % at 10.7 µM; 0.15% of 340,000 active; AID 652197;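 active = mean replicate inhibition of at least 30%, or all replicates individually reaching that 30% level; inactive = mean below 30% and not every replicate reaching it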;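 also: 0% = neutral control wells and 100% = L-leucinethiol positive control wells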
HIV Env fusion: inhibitors of HIV Env-mediated cell fusion; HeLa-JRFL Env/CEM21 cell fusion, luciferase; inhibition, % at 12.3 µM; 1.1% of 360,000 active; AID 651610;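 active = mean replicate inhibition score of at least 50 and every replicate individually at or above 50; inconclusive = only one of the two criteria met; inactive = mean below 50 and not all replicates reaching 50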;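 also: 0% = plate neutral controls and 100% = maraviroc near 300 nM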
Starred values were filed as active, the others as inactive; u = inconclusive; x = no result given; [ ] = remark or other dose.

SMILES	FGF22 binding	PGC1a acetyl inh	Cneo AK release	rRNA inh HTS	ERAP1 HTS inh	HIV Env fusion
CC(=O)c1cccc(-n2nnnc2SCC(=O)NNC(=O)C(C)C)c1	1	85*	1	12	5	-8
COc1ccc(-c2oc3ccc(-c4cc(OC)c(OC)c(OC)c4)cc3c2-c2ccc(OC)nc2)cc1	0	-12	0	11	-2	7
CC(=O)Nc1ccc(C=NNc2ccc([N+](=O)[O-])cc2S(=O)(=O)Nc2ccccc2C(=O)O)cc1	0	x	-2	-6	-25	-17
Cn1c(N)c(C(=O)COC(=O)Cc2ccc(Cl)c(Cl)c2)c(=O)n(C)c1=O	0	-2	-5	-35*	2	x
CN(C(=O)c1cccc(NC(=O)Cc2cccc(NC(=O)C3CCCN(C(=O)C4CCCC4)C3)c2)c1)C1CCC1 (stereo not given)	0	-2	1	-7	4	14
O=C1NC[C@H](CCCCN2C[C@H](Cc3ccc(O)cc3)N(CCc3ccccc3)C(=O)C2=O)N(CC2CCCCC2)C1=O	0	x	x	-27*	x	4
CC(=O)N(C)C[C@H]1Oc2cc(C#Cc3ccc(F)cc3)ccc2S(=O)(=O)N([C@H](C)CO)C[C@@H]1C	0	23	110*	-7	-2	x
Cc1ccc(Nc2nc(N)c([N+](=O)[O-])c(N3CCOCC3)n2)cc1C	0	x	-2	-30	2	x
Cc1ccccc1S(=O)(=O)N[C@@H]1CC[C@@H](CCn2cc(Cc3ccccc3)nn2)O[C@H]1CO	0	61*	1	-5	3	4[16.7 µM]
CCS(=O)(=O)N1CCC2(CC1)CN(S(=O)(=O)c1ccc(C)cc1)[C@@H](CO)c1[nH]c3cc(OC)ccc3c12	0	-4	x	-5	0	x
Cc1ccc(Nc2nc(N)nc(CN3CCN(Cc4ccc5c(c4)OCO5)CC3)n2)cc1C	0	0	x	-10	-2	-3
C[C@@H]1CCCCO[C@@H](CN(C)C(=O)Nc2ccc(C(F)(F)F)cc2)[C@@H](C)CN([C@H](C)CO)C(=O)c2cc(NC(=O)Nc3ccc(F)cc3)ccc2O1	0	-1	x	4	-1	x
Cc1ccc(NC(=S)Nc2ccc(Cl)c(Cl)c2)c(OC(F)F)c1	0	x	x	-41*	-2	13
COC(=O)c1c(C)[nH]c(C(=O)C(C)OC(=O)C2CC(=O)N(c3ccc(C)cc3)C2)c1C (stereo not given)	0	-6	4	-23*	-2	23
CCCNC(=O)N(C)C[C@@H]1Oc2cc(-c3cccnc3)ccc2S(=O)(=O)N([C@@H](C)CO)C[C@@H]1C	0	-6	-6	2	1	1[16.7 µM]
CO[C@H](CN(C)S(=O)(=O)c1cccc(Cl)c1)[C@H](C)CN([C@@H](C)CO)S(=O)(=O)c1ccc(Cl)cc1	0	-10	-3	-1	-3	u
Cc1nn(CC2CC2)c(=O)n1-c1ccc(Oc2ccccc2)cc1	43*	4	x	-20	3	28
COc1ccccc1CN1CC[C@H]2[C@H](CO)Nc3ccc(-c4cccc(F)c4)cc3[C@H]21	0	-9	14	-55	x	x
C#CCn1c(S(=O)(=O)Cc2ccccc2Cl)nc(-c2ccccc2)c1-c1ccccc1	x	-9	2	x	x	79*
CC(=O)Nc1ccc(C(=O)COC(=O)c2nc3nc(C)cc(C)n3n2)cc1	0	x	-1	x	-1	-1
CC1(C)CC(=O)C=C(c2ccc(COC(=O)Cc3ccccc3)cc2)C1=O	0	10	1	-22*	x	12
COc1cccc(/C=N/NC(=O)CCn2nnc3ccccc32)c1	44*	3	-1	4	-2	10
COc1ccc2c(c1)CC/C(=C/c1cc(OC)c(OC)c(OC)c1)C2=O	0	u	x	-20*	0	5
Cc1nn(Cc2ccc(F)cc2)c2sc(C(=O)Nc3nccs3)cc12	44*	x	x	6	-1	4
CCC1NC(=S)N(C2CCCCC2)C1=O (stereo not given)	x	55*	1	x	x	-30
SMILES	FGF22 binding	PGC1a acetyl inh	Cneo AK release	rRNA inh HTS	ERAP1 HTS inh	HIV Env fusion
CCC1(c2ccc(F)cc2)NC(=O)N(CC(=O)Nc2cc(S(=O)(=O)N(C)C)ccc2Cl)C1=O (stereo not given)	44*	x	x	-12	-1	11
Nc1nc(-c2ccco2)nc(N2CCCCC2)n1	x	5	-21	x	x	x
CNC[C@H]1OCCCC[C@H](C)Oc2ccc(NS(C)(=O)=O)cc2C(=O)N([C@H](C)CO)C[C@H]1C	0	7	-3	2	2	-3[16.7 µM]
CCC(=O)N1[C@@H](CO)[C@@H]2c3ccccc3N(S(=O)(=O)c3ccccc3F)C[C@@H]21	1	0	-3	-2	1	x
C[C@@H]1CN([C@@H](C)CO)C(=O)c2ccccc2-c2ccccc2CO[C@H]1CN(C)C(=O)Oc1ccccc1	0	-1	54	-1	-2	x
Cc1cccc(N2CCN(C(=O)c3ccc4nccnc4c3)CC2C)c1 (stereo not given)	43*	3	-1	0	1	x
Oc1ccc(Cl)cc1CNCc1cccc2ccccc12	0	-3	-11	-24*	-1	-35
CSc1ccccc1NC(=S)N/N=C/c1cccn1Cc1cccc(C)c1	0	2	x	12	5	9
COc1cccc(Cl)c1NC(=O)N1CCN(c2ccnc3cc(Cl)ccc23)CC1	1	x	x	-32*	0	22
COc1cccc(/C=N/NC(=O)c2cc(-c3cccn3C)n[nH]2)c1O	1	x	x	-36*	-2	27
C=CCc1cc(Cl)ccc1OCCN(C)C	0	-13	2	3	1	x
COc1cccc(CN(C(=O)/C=C/c2ccc(Cl)cc2)C2CCS(=O)(=O)C2)c1 (stereo not given)	0	-3	x	-36*	-2	17
COc1cc(NC(=O)COc2ccc(Br)cc2)ccc1NC(=O)C(C)C	0	-5	x	7	0	14
Fc1ccc(NC(=S)Nc2cc(-c3ccccc3)[nH]n2)cc1Cl	0	-4	1	-54*	-1	11
CCOC(=O)N/N=C/c1ccc(F)cc1	0	3	0	16	0	x
CC1(c2nnc(-c3ccc(F)cc3)o2)CC(c2c(Cl)cccc2Cl)=NO1 (stereo not given)	0	3	3	-27	4	6
COCCNC(=O)C1CCN(S(=O)(=O)c2ccccc2)CC1	x	5	1	x	x	x
O=C(CN1C(=O)NC(Cc2ccccc2)C1=O)Nc1ccc(F)c(Cl)c1 (stereo not given)	1	2	0	-28*	1	x
CC1=C(C(=O)OCc2ccccc2)C(c2ccc3ccccc3c2)NC(=O)N1CCCC(=O)O (stereo not given)	0	-2	-5	-16*	-5	4

Screening results: PubChem BioAssay, Broad Institute
